From ChEMBL document CHEMBL1138918, “Discovery of potent and orally available malonyl-CoA decarboxylase inhibitors as cardioprotective agents” (J Med Chem, 2006) come the findings set out here.

Series [1] is filed under the species Rattus norvegicus. The series can be described thus: Increase in glucose oxidation rate in rat heart at 10 uM relative to control. Type of series: functional. The essentials: (§1)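 Isolated working rat hearts; glucose oxidation rate expressed as ratio of compound-treated to 0.05% DMSO vehicle control, n = 8 hearts; test concentration 10 µM, or 1 µM where stated.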

A short description of series [2]: Cmax in Sprague-Dawley rat at 10 mg/kg, po. The format is ADME, organism-based. Details: dose 10 mg/kg, route oral. The settings on record: in vivo.
Series [3] is described as follows: Oral bioavailability in Sprague-Dawley rat at 10 mg/kg, iv and po. Type of series: ADME, organism-based. Conditions: in vivo. The essentials: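 Rats dosed iv and po; F computed as ratio of dose-normalized oral to iv plasma AUC over the same time frame.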
The species entered for series [4] is Rattus norvegicus. The series can be described thus: Cardioprotective activity in global ischemia-reperfusion rat model. Type of series: functional, organism-based. In short, it runs like this: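 Isolated rat hearts perfused aerobically 30 min, then 30 min global no-flow ischemia and 60 min aerobic reperfusion; compound at 1 µM added to perfusate either before ischemia or at onset of reperfusion.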

Series [5] is described as follows: Tmax in Sprague-Dawley rat at 10 mg/kg, po. The format is ADME, organism-based. Details: dose 10 mg/kg, route oral. Conditions: in vivo.
Series [6] concerns Rattus norvegicus. The series can be described thus: Volume of distribution in Sprague-Dawley rat at 10 mg/kg, iv or po. The format is ADME, organism-based. Further details: dose 10 mg/kg, route oral. The settings on record: in vivo.
Series [7] is described as follows: Half life in Sprague-Dawley rat at 10 mg/kg, iv. Conditions: in vivo. The format is ADME, organism-based. Details: dose 10 mg/kg, route intravenous.
The species entered for series [8] is Rattus norvegicus. Briefly: Increase in glucose oxidation rate in rat heart at 1 uM relative to control. Type of series: functional. In short, it runs like this:
as §1

Active and inactive are the calls of the source.

As a reminder, the Cmax is the maximum level reached in the sampled fluid or tissue. Usually bioavailability stands for the share of a dose that reaches the circulation, judged against a reference dose that is usually intravenous. A low value points to poor availability. For orientation: Tmax means the time from dosing to the highest level. As a reminder, the half-life is the time needed for the level to fall by half in the phase considered. Lower therefore signals rapid decline.

In turn, `CC(C)C[C@@H](CC(=O)OC(C)(C)C)NC(=O)C1=NOC(C(O)(C(F)(F)F)C(F)(F)F)C1` (stereo partly specified) yielded an Activity in the series listed under Rattus norvegicus [1] of 3.24%.
The same measure, in the same setting: in the case of `CC(C)CC(CC(=O)OC(C)(C)C)NC(=O)C1=NOC(C(O)(C(F)(F)F)C(F)(F)F)C1` (stereo unspecified) it was 4.28%.
In the case of `CC(CC(=O)OC(C)(C)C)NC(=O)C1=NOC(C(O)(C(F)(F)F)C(F)(F)F)C1` (stereo unspecified), the highest level in series [2] (Cmax) was 2680 ng/mL. The compound further registered a bioavailability in series [3] of 74%. Besides, in the series listed under Rattus norvegicus [4], the outcome was Active. For the same compound, the Tmax in series [5] came to 0.5 h. Besides, the Vss in the series on Rattus norvegicus [6] was found to be 2.193 L/kg. This compound also had a half-life in series [7] of 2.3 h. Moreover, the Activity in the series filed under Rattus norvegicus [1] is listed as 7.32%; in the series filed under Rattus norvegicus [8], 3.07%.
The compound `CC(C)CCCC(C)NC(=O)C1=NOC(C(O)(C(F)(F)F)C(F)(F)F)C1` (stereo unspecified) showed an Activity in the series filed under Rattus norvegicus [1] of 1.26%.
In the series filed under Rattus norvegicus [1], `CC(C)(C)OCCCNC(=O)C1=NOC(C(O)(C(F)(F)F)C(F)(F)F)C1` (stereo unspecified) showed an Activity of 5.42%.
On the same count and under the same terms, as for `CCCCCC(C)NC(=O)C1=NOC(C(O)(C(F)(F)F)C(F)(F)F)C1` (stereo unspecified), the figure is 0.8%; as for `CC(C)(C)OC(=O)CCNC(=O)C1=NOC(C(O)(C(F)(F)F)C(F)(F)F)C1` (stereo unspecified), 4.54%; as for `CC(C)CN(CC(C)C)C(=O)C1=NOC(C(O)(C(F)(F)F)C(F)(F)F)C1` (stereo unspecified), 2.11%.
Same read-out and setting: in the case of `C[C@@H](CC(=O)OC(C)(C)C)NC(=O)C1=NOC(C(O)(C(F)(F)F)C(F)(F)F)C1` (stereo partly specified) it was 5.01%.
